Active and inactive are the calls of the source. The calls are words filed in the database; no cut-off is given here.
Columns and labels:
[1] = system: MCF7; assay: Growth inhibition of human MCF7 cells after 72 hrs by CellTiter-Blue assay; type: functional; conditions: MCF7, 72 h
[2] = biological target: T1, NAD-dependent protein deacetylase sirtuin-1 (Homo sapiens) (UniProt Q96EB6); assay: Inhibition of SIRT1 in Trichostatin A treated human HCT116 cells assessed as increase in acetylated p53 K382 level at 10 to 50 uM after 6 hrs by Western blot analysis
T1 sequence (whole entry): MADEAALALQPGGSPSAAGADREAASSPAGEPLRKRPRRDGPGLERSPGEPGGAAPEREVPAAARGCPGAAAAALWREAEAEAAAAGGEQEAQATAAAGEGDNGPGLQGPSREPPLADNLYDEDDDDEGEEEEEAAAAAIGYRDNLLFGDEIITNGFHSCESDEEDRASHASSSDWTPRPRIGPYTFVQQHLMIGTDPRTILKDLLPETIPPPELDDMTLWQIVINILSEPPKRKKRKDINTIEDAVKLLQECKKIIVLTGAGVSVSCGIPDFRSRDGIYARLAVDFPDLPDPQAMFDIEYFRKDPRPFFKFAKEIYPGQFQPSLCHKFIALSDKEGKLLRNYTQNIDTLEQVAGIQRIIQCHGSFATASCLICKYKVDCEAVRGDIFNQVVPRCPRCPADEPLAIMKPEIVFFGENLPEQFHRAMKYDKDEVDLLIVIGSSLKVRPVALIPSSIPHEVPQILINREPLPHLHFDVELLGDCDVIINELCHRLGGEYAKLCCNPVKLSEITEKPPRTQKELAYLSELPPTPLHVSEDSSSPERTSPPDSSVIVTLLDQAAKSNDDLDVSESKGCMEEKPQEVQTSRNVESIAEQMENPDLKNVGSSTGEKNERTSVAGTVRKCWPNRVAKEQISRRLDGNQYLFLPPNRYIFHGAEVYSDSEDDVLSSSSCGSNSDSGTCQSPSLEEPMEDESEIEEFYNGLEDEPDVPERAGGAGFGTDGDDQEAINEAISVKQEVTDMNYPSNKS
Method in brief: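 HCT116 cells were seeded at 400 000 per well, grown 24 h, then cotreated with 400 nM TSA and inhibitor (25 μM, or 10–50 μM) for 6 h at 37 °C. Cells were lysed in 4% SDS buffer, pH 7.4. 50 μg of lysate was resolved by 12% SDS-PAGE and blotted for acetyl-p53 K382 antibody, with β-actin as loading control. Detection was by ECL.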

[3] = Toxicity in NSG mouse xenografted with human HCT116 cells harboring KRAS G13D mutant assessed as body weight loss at 100 mg/kg, ip administered daily for 12 days measured during compound dosing; conditions: in vivo, 288 h
[4] = system: HCT-116; assay: Antitumor activity against human HCT116 cells harboring KRAS G13D mutant xenografted in NSG mouse assessed as tumor growth inhibition by measuring reduction in tumor weight at 100 mg/kg, ip administered daily for 12 days and measured post-last dose relative to control; type: functional; conditions: HCT-116, ip, 288 h, read-out: TGI
Method in brief: (§1)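 NSG mice, female and male, about 4–8 weeks old, were implanted with 1 × 10⁶ HCT116 cells on both sides of the abdomen. Tumours grew 3–5 days until visible. Compound was given ip daily for 12 days in vehicle containing 10% DMSO and 10% Kolliphor EL (dosing solution 10 mg/mL); control mice received vehicle. Tumour volume was measured daily; tumours were excised and weighed on the last day. Unpaired two-tailed t-test.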

[5] = system: SW948; assay: Growth inhibition of human SW948 cells after 72 hrs by CellTiter-Blue assay; type: functional; conditions: SW948, 72 h
[6] = biological target: T2, NAD-dependent protein deacetylase sirtuin-2 (Homo sapiens) (UniProt Q8IXJ6); assay: Inhibition of SIRT2 in human HCT116 cells assessed as increase in alpha-tubulin acetylation at 25 uM incubated for 6 hrs by DAPI staining-based laser scanning confocal microscopic analysis; type: cell-based
T2 sequence (whole entry): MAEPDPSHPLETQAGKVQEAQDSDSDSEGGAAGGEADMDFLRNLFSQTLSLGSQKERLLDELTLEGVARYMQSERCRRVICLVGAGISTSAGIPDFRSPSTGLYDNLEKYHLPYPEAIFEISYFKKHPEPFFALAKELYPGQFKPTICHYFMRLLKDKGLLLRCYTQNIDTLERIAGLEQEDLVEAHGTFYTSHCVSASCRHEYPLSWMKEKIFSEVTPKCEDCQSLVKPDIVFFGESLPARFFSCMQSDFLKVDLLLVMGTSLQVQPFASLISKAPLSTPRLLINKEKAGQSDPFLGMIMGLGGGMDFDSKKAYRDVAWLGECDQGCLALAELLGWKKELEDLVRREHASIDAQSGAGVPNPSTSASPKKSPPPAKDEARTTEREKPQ
Method in brief: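 HCT116 cells were seeded at 400 000 on poly-D-lysine-coated glass-bottom dishes and grown 24 h. Cells were treated with DMSO or inhibitor for 6 h at 37 °C, fixed in ice-cold methanol, and blocked in TBS/0.1% Triton X-100/5% BSA. They were stained with anti-acetyl α-tubulin (1:100, overnight, 4 °C), then Cy3 anti-mouse, and mounted with DAPI. Imaging was by confocal microscopy.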

[7] = system: MDA-MB-231; assay: Potency index, ratio of TM GI50 to compound GI50 for growth inhibition of human MDA-MB-231 cells; type: functional
[8] = system: CCD-841CoN; assay: Growth inhibition of human CCD-841-CoN cells after 72 hrs by CellTiter-Blue assay; type: cell-based
Method in brief: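 3000 cells/well seeded, 20 h at 37 °C. Inhibitor added at final 1–100 μM, then 72 h at 37 °C. Viability read by CellTiter-Blue after 4 h at 37 °C, fluorescence 560 nm excitation/590 nm emission. GI50 derived.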

[9] = system: HCT-116; assay: Inhibition of anchorage-independent cell growth in human HCT116 cells assessed as reduction in colony formation incubated for 5 days followed by compound re-addition and measured after 9 to 11 days by nitro blue tetrazolium chloride-based soft agar colony formation assay; type: functional
Method in brief: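 HCT116 cells were mixed at 500 cells/mL into 0.3% agar growth layer over a 0.6% agar base layer (McCoy's medium, 10% calf serum). Both layers held inhibitor at 2.5–50 μM final. Wells were run in triplicate at 37 °C. Inhibitor-containing growth layer was added again at day 5. At 9–11 days, nitro blue tetrazolium was added overnight and colonies were imaged and counted.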

[10] = system: A549; assay: Potency index, ratio of TM GI50 to compound GI50 for growth inhibition of human A549 cells; type: functional
[11] = biological target: T1, NAD-dependent protein deacetylase sirtuin-1 (Homo sapiens); assay: Inhibition of SIRT1 in human HCT116 cells assessed as increase in acetylated p53 K382 level at 25 uM after 6 hrs by Western blot analysis; type: cell-based
[12] = system: MCF7; assay: Potency index, ratio of TM GI50 to compound GI50 for growth inhibition of human MCF7 cells; type: functional
[13] = system: HCT-116; assay: Antitumor activity against human HCT116 cells harboring KRAS G13D mutant xenografted in NSG mouse assessed as tumor growth inhibition by measuring reduction in tumor weight at 25 mg/kg, ip administered daily for 12 days and measured post-last dose; type: functional, organism-based; method in brief: as §1

SMILES	GI50 [1] [µM]	inhibition [2]	Activity [3]	inhibition in vivo at 100 mg/kg [4] [%]	GI50 [5] [µM]	inhibition [6]	RatioGI50 [7]	GI50 [8] [µM]	GI50 [9] [µM]	RatioGI50 [10]	inhibition [11]	RatioGI50 [12]	TGI [13]
CCCCCCCCCCNC(=S)NCCCC[C@H](NC(=O)OCc1ccccc1)C(=O)Nc1ccccc1	18.4	inactive	Non-Toxic	49	12.8	Active	2	47.4	7	2	inactive	2	–
CCCCCCCCNC(=S)NCCCC[C@H](NC(=O)OCc1ccccc1)C(=O)Nc1ccccc1	42.6	inactive	Non-Toxic	78	30	Active	–	–	7.4	–	inactive	–	inactive

From ChEMBL document CHEMBL4433206, “Novel Lysine-Based Thioureas as Mechanism-Based Inhibitors of Sirtuin 2 (SIRT2) with Anticancer Activity in a Colorectal Cancer Murine Model” (J Med Chem, 2019)
